Measurements as given in ChEMBL document CHEMBL2311289, “Novel 2-aminooctahydrocyclopentalene-3a-carboxamides as potent CCR2 antagonists” (Bioorg Med Chem Lett, 2013).

Columns and labels:
[1] = target: C-C chemokine receptor type 2 (Homo sapiens, UniProt P41597); assay: Binding affinity to human CCR2
[2] = target: Voltage-gated inwardly rectifying potassium channel KCNH2 (Homo sapiens, UniProt Q12809); assay: Binding affinity to human ERG
[3] = AUC in dog at 10 mg/kg, po; format: ADME, organism-based, Canis lupus familiaris; design: dose 10 mg/kg, route oral; conditions: plasma
How it was run: (§1)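 Dog pharmacokinetics: oral dosing at 10 mpk in 0.5% methocel and intravenous dosing at 2 mpk in 20% HPbCD. Readouts were systemic clearance, Vdss, oral t1/2 and oral AUC.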

[4] = Oral bioavailability in dog at 10 mg/kg; format: ADME, organism-based, Canis lupus familiaris; conditions: in vivo
[5] = Half life in dog at 10 mg/kg, po; format: ADME, organism-based, Canis lupus familiaris; design: dose 10 mg/kg, route oral; conditions: in vivo; how it was run: as §1
[6] = Volume of distribution at steady state in dog at 10 mg/kg, po and 2 mg/kg iv; format: ADME, organism-based, Canis lupus familiaris; conditions: in vivo, read-out: Vdss; how it was run: as §1
[7] = Clearance in dog at 10 mg/kg, po and 2 mg/kg iv; format: ADME, organism-based, Canis lupus familiaris; conditions: in vivo; how it was run: as §1
Mus musculus [8] = assay: Antiinflammatory activity in thioglycollate-induced mouse peritonitis model expressing human CCR2 assessed as inhibition of macrophage infiltration administered as po bid; format: functional
How it was run: (§2)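 Acute inflammation model: peritonitis was induced with thioglycollate in mCCR2 knock-out/hCCR2 knock-in mice. Compound was given orally, and infiltration of macrophages into the peritoneum was measured.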

Mus musculus [9] = assay: Antiinflammatory activity in thioglycollate-induced mouse peritonitis model expressing human CCR2 assessed as inhibition of macrophage infiltration at 10 mg/kg, po bid relative to control; format: functional; how it was run: as §2
Mus musculus [10] = assay: Antiinflammatory activity in thioglycollate-induced mouse peritonitis model expressing human CCR2 assessed as inhibition of macrophage infiltration at 3 mg/kg, po bid relative to control; format: functional; how it was run: as §2
Mus musculus [11] = assay: Antiinflammatory activity in thioglycollate-induced mouse peritonitis model expressing human CCR2 assessed as inhibition of macrophage infiltration at 1 mg/kg, po bid relative to control; format: functional; how it was run: as §2
Mus musculus [12] = assay: Antiinflammatory activity in thioglycollate-induced mouse peritonitis model expressing human CCR2 assessed as inhibition of macrophage infiltration at 0.3 mg/kg, po bid relative to control; format: functional; how it was run: as §2
Cytochrome P450 2C9 = Cytochrome P450 2C9 (Homo sapiens, UniProt P11712); assay: Inhibition of human CYP2C9; format: ADME
Cytochrome P450 3A4 = Cytochrome P450 3A4 (Homo sapiens, UniProt P08684); assay: Inhibition of human CYP3A4; format: ADME
Cytochrome P450 2D6 = Cytochrome P450 2D6 (Homo sapiens, UniProt P10635); assay: Inhibition of human CYP2D6; format: ADME
Cytochrome P450 2C19 = Cytochrome P450 2C19 (Homo sapiens, UniProt P33261); assay: Inhibition of human CYP2C19; format: ADME
Cytochrome P450 1A2 = target: T1, Cytochrome P450 1A2 (Homo sapiens, UniProt P05177); assay: Inhibition of human CYP1A2; format: ADME
T1 sequence (P05177 whole entry): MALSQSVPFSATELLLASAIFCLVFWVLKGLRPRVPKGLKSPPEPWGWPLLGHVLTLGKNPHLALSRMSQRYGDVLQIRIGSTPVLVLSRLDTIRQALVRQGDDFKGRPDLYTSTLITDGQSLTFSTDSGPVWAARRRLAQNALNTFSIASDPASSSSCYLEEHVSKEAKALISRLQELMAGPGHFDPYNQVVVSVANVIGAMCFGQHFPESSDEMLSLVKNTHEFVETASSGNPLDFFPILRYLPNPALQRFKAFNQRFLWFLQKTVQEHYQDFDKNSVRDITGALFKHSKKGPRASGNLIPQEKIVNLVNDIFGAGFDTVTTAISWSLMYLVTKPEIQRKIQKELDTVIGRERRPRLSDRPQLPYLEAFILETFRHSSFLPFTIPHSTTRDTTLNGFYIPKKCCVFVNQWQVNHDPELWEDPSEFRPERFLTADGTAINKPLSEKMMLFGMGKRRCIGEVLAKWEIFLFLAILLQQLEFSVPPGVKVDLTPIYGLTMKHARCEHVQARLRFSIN

Chain of Voltage-gated inwardly rectifying potassium channel KCNH2 (Q12809 whole entry): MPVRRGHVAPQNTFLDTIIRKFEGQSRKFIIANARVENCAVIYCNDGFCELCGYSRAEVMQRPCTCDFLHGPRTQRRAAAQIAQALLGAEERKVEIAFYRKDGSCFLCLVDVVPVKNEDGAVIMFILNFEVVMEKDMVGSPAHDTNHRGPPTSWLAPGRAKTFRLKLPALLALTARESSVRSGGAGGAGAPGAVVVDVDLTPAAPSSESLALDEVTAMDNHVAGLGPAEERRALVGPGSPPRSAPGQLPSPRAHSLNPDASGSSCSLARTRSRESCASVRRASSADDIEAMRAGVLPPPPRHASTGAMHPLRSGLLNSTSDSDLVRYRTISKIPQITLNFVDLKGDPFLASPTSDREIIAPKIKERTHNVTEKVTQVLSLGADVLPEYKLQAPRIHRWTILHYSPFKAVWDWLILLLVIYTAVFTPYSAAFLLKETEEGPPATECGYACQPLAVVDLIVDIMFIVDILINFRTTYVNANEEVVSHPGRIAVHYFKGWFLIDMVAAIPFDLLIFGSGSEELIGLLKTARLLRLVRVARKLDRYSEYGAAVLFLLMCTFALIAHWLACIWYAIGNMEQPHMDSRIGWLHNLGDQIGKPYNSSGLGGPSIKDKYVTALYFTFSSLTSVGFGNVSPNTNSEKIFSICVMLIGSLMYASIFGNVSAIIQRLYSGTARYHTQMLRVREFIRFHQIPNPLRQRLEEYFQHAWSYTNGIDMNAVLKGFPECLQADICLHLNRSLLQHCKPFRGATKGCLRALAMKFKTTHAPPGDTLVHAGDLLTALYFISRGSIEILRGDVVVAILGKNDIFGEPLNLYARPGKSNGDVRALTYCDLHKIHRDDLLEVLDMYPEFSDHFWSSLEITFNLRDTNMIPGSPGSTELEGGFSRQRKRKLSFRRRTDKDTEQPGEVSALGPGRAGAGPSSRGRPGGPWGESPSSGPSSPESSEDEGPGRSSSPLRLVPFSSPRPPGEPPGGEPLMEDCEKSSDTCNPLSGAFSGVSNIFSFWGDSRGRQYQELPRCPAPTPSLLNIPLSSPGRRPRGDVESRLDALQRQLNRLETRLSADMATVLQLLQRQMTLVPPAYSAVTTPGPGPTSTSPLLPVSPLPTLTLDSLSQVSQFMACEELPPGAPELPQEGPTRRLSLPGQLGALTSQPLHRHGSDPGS
Chain of C-C chemokine receptor type 2 (P41597 whole entry): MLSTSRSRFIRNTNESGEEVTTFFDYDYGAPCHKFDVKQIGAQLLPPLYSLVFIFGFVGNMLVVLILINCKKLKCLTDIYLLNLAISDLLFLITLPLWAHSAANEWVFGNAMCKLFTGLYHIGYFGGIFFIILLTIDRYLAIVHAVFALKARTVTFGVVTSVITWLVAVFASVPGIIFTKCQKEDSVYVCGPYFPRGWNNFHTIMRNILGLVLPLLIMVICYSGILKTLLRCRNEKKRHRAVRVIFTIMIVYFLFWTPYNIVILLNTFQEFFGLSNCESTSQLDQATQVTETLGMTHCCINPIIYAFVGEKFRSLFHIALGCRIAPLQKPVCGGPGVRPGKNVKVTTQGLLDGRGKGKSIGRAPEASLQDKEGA
Chain of Cytochrome P450 3A4 (P08684 whole entry): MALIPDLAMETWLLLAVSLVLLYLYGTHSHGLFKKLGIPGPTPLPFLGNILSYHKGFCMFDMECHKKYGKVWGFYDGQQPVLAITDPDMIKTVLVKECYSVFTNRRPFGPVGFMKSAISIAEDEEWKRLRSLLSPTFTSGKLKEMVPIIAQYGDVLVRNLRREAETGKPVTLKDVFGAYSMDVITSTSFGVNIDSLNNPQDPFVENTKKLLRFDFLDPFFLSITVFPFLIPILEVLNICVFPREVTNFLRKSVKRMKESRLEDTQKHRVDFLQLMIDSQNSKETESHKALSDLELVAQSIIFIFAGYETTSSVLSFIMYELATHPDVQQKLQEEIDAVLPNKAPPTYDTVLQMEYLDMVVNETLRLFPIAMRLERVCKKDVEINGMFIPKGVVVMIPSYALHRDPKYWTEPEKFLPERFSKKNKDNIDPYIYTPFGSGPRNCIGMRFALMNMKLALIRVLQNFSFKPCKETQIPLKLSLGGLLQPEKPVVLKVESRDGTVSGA
Chain of Cytochrome P450 2C9 (P11712 whole entry): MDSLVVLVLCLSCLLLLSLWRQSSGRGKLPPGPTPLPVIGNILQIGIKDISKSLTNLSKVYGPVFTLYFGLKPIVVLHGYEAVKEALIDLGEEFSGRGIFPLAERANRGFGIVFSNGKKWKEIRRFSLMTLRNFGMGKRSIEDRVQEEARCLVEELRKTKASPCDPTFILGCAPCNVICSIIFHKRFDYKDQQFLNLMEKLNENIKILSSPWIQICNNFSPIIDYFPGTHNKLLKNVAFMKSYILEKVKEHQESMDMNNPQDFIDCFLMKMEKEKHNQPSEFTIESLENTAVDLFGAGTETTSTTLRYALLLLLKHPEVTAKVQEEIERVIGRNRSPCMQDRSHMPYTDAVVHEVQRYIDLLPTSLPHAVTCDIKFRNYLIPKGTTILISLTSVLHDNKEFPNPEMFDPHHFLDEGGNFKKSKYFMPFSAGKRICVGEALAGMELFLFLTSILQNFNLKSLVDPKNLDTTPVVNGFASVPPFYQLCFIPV
Chain of Cytochrome P450 2C19 (P33261 whole entry): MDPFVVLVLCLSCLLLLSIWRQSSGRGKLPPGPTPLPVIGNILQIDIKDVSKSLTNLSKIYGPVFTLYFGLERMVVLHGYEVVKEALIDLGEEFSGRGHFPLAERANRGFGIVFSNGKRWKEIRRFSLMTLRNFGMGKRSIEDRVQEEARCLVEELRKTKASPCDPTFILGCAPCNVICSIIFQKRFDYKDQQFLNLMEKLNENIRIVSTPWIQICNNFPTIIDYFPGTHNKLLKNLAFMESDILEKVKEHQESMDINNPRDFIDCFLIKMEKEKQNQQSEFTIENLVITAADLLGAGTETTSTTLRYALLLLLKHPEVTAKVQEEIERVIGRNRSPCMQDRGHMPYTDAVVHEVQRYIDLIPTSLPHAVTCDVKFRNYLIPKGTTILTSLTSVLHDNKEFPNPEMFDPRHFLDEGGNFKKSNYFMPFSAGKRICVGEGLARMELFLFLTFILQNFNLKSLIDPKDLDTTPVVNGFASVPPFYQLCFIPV
Chain of Cytochrome P450 2D6 (P10635 whole entry): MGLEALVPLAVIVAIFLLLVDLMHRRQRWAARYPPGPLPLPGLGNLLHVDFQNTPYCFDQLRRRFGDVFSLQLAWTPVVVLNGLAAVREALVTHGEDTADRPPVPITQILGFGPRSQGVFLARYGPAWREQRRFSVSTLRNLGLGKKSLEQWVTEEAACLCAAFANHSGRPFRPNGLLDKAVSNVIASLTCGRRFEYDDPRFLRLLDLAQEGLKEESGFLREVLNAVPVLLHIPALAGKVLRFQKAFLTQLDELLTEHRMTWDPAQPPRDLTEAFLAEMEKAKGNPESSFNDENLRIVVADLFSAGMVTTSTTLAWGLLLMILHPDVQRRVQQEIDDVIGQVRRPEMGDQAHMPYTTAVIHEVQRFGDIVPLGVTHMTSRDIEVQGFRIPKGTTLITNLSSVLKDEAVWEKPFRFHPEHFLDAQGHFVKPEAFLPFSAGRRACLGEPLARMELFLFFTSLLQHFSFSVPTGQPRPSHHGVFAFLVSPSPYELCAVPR

Row | Compound | IC50 [1] [µM] | IC50 [2] [µM] | other results
1 | COC1COCCC1N[C@@H]1C[C@H]2CCC[C@@]2(C(=O)N2CCc3ccc(C(F)(F)F)cc3C2)C1 (mixture of isomers) | 0.034 | 27.6 | 
2 | COC1COCCC1N[C@@H]1C[C@H]2C[C@H](O)C[C@@]2(C(=O)N2CCc3ncc(C(F)(F)F)cc3C2)C1 (mixture of isomers) | 0.059 | > 50 | 
3 | COC1COCCC1N[C@@H]1C[C@H]2CCC[C@@]2(C(=O)N2CCc3ncc(Cl)cc3C2)C1 (mixture of isomers) | 1.1 |  | 
4 | O=C(N1CCc2ncc(C(F)(F)F)cc2C1)[C@@]12CCC[C@@H]1C[C@@H](NC1CCCCCC1)C2 | 0.699 |  | 
5 | COC1COCCC1N[C@@H]1C[C@H]2CCC[C@@]2(C(=O)N2CCc3ccc(Br)cc3C2)C1 (mixture of isomers) | 0.29 | 20.3 | 
6 | COC1COCCC1N[C@@H]1C[C@H]2CCCC[C@@]2(C(=O)N2CCc3ncc(C(F)(F)F)cc3C2)C1 (mixture of isomers) | 1.07 |  | 
7 | O=C(N1CCc2ncc(C(F)(F)F)cc2C1)[C@@]12CCC[C@@H]1C[C@@H](NC1CCSCC1)C2 | 0.874 | 23.1 | 
8 | O=C(N1CCc2ncc(C(F)(F)F)cc2C1)[C@@]12CCC[C@@H]1C[C@@H](NC1CCCC1)C2 | 2.33 | 33.5 | 
9 | COC1COCCC1N[C@@H]1C[C@H]2CCC[C@@]2(C(=O)N2CCc3ncc(OC(C)C)cc3C2)C1 (mixture of isomers) | 5.6 |  | 
10 | COC1COCCC1N[C@@H]1C[C@H]2C[C@H](F)C[C@@]2(C(=O)N2CCc3ncc(C(F)(F)F)cc3C2)C1 (mixture of isomers) | 0.023 |  | 
11 | CO[C@@H]1COCC[C@@H]1N[C@@H]1C[C@H]2CCC[C@@]2(C(=O)N2CCc3ncc(C(F)(F)F)cc3C2)C1 |  |  | AUC [3]: 12100 ng·h/mL; bioavailability [4]: 100%; half-life [5]: 3.4 h; Vd [6]: 2.3 L/kg; clearance [7]: 15.2 mL/min/kg; ED50 (Mus musculus [8]): 0.1 mg/kg; inhibition in vivo at 10 mg/kg (Mus musculus [9]): 101%; inhibition in vivo at 3 mg/kg (Mus musculus [10]): 100%; inhibition in vivo at 1 mg/kg (Mus musculus [11]): 100%; inhibition in vivo at 0.3 mg/kg (Mus musculus [12]): 89%; IC50 (Cytochrome P450 2C9): > 10 µM; IC50 (Cytochrome P450 3A4): 7.5 µM; IC50 (Cytochrome P450 2D6): > 10 µM; IC50 (Cytochrome P450 2C19): > 10 µM; IC50 (Cytochrome P450 1A2): > 10 µM
12 | COC1COCCC1N[C@@H]1C[C@H]2CCC[C@@]2(C(=O)N2CCc3ccc(F)cc3C2)C1 (mixture of isomers) | 4.4 |  | 
13 | O=C(N1CCc2ncc(C(F)(F)F)cc2C1)[C@@]12CCC[C@@H]1C[C@@H](NCC1CCOCC1)C2 | > 25 | 47 | 
14 | COC1COCCC1N[C@@H]1C[C@H]2C[C@H](C(F)(F)F)C[C@@]2(C(=O)N2CCc3ncc(C(F)(F)F)cc3C2)C1 (mixture of isomers) | 1.26 |  | 
15 | COC1COCCC1N[C@@H]1C[C@H]2C[C@@H](OC)C[C@@]2(C(=O)N2CCc3ncc(C(F)(F)F)cc3C2)C1 (mixture of isomers) | 0.2 | > 50 | 
16 | COc1cnc2c(c1)CN(C(=O)[C@@]13CCC[C@@H]1C[C@@H](NC1CCOCC1OC)C3)CC2 (mixture of isomers) | > 25 |  | 
17 | COC1COCCC1N[C@@H]1C[C@H]2C[C@H](OC)C[C@@]2(C(=O)N2CCc3ncc(C(F)(F)F)cc3C2)C1 (mixture of isomers) | 0.21 | > 50 | 
18 | COC1COCCC1N[C@@H]1C[C@H]2C[C@H](C(N)=O)C[C@@]2(C(=O)N2CCc3ncc(C(F)(F)F)cc3C2)C1 (mixture of isomers) | 0.088 |  | 
19 | O=C(N1CCc2ncc(C(F)(F)F)cc2C1)[C@@]12CCC[C@@H]1C[C@@H](NC1CCOCC1)C2 | 0.125 | 25.7 | 
20 | COC1COCCC1N[C@@H]1C[C@H]2C[C@@H](C(N)=O)C[C@@]2(C(=O)N2CCc3ncc(C(F)(F)F)cc3C2)C1 (mixture of isomers) | 0.13 |  | 

Row | Compound | IC50 [1] [µM] | IC50 [2] [µM] | other results
21 | COC1COCCC1N[C@@H]1C[C@H]2CCC[C@@]2(C(=O)N2CCc3ccc(C#N)cc3C2)C1 (mixture of isomers) | 1.8 |  | 
22 | CCC(CC)N[C@@H]1C[C@H]2CCC[C@@]2(C(=O)N2CCc3ncc(C(F)(F)F)cc3C2)C1 | 3.3 | > 50 | 
23 | COC1COCCC1N[C@@H]1C[C@H]2CC(F)(F)C[C@@]2(C(=O)N2CCc3ncc(C(F)(F)F)cc3C2)C1 (mixture of isomers) | 0.095 | > 50 | 
24 | COC1COCCC1N[C@@H]1C[C@H]2C[C@H](N(C)C)C[C@@]2(C(=O)N2CCc3ncc(C(F)(F)F)cc3C2)C1 (mixture of isomers) | 8.09 |  | 
25 | O=C(N1CCc2ncc(C(F)(F)F)cc2C1)[C@@]12CCC[C@@H]1C[C@@H](NC1CCS(=O)(=O)CC1)C2 | 3.56 |  | 
26 | COC1COCCC1N[C@@H]1C[C@H]2C[C@@H](Cl)C[C@@]2(C(=O)N2CCc3ncc(C(F)(F)F)cc3C2)C1 (mixture of isomers) | 0.045 | > 50 | 
27 | COC1COCCC1N[C@@H]1C[C@H]2CCC[C@@]2(C(=O)N2CCc3ccc(OC(F)(F)F)cc3C2)C1 (mixture of isomers) | 0.016 |  | 
28 | COC1COCCC1N[C@@H]1C[C@H]2C[C@@H](C(F)(F)F)C[C@@]2(C(=O)N2CCc3ncc(C(F)(F)F)cc3C2)C1 (mixture of isomers) | 0.263 |  | 
29 | COC1COCCC1N[C@@H]1C[C@H]2CCC[C@@]2(C(=O)N2CCc3ncc([N+](=O)[O-])cc3C2)C1 (mixture of isomers) | 1.5 |  | 
30 | O=C(N[C@@H]1C[C@H]2CCC[C@@]2(C(=O)N2CCc3ncc(C(F)(F)F)cc3C2)C1)C1CCOCC1 | > 25 | > 50 | 
31 | COC1COCCC1N[C@@H]1C[C@H]2C[C@@H](N(C)C)C[C@@]2(C(=O)N2CCc3ncc(C(F)(F)F)cc3C2)C1 (stereo not given in full) | 0.247 |  | 
32 | COC1COCCC1N[C@@H]1C[C@H]2C[C@@H](O)C[C@@]2(C(=O)N2CCc3ncc(C(F)(F)F)cc3C2)C1 (mixture of isomers) | 0.058 | > 50 | 
33 | COC1COCCC1N[C@@H]1C[C@H]2C[C@@H](F)C[C@@]2(C(=O)N2CCc3ncc(C(F)(F)F)cc3C2)C1 (mixture of isomers) | 0.15 |  | 
34 | COC1COCCC1N[C@@H]1C[C@H]2CCC[C@@]2(C(=O)N2CCc3ncc(Br)cc3C2)C1 (mixture of isomers) | 0.2 |  | 
35 | COC1COCCC1N[C@@H]1C[C@H]2CCC[C@@]2(C(=O)N2CCc3ncccc3C2)C1 (mixture of isomers) | > 25 |  | 
36 | O=C(N1CCc2ncc(C(F)(F)F)cc2C1)[C@@]12CCCC[C@@H]1C[C@@H](NC1CCOCC1)C2 | 7.93 | 38.9 | 
37 | O=C(N1CCc2ncc(C(F)(F)F)cc2C1)[C@@]12CCC[C@@H]1C[C@@H](NC1CCCCC1)C2 | 1.53 |  | 
38 | COC1COCCC1N[C@@H]1C[C@H]2C[C@H](Cl)C[C@@]2(C(=O)N2CCc3ncc(C(F)(F)F)cc3C2)C1 (mixture of isomers) | 0.02 | > 50 | 
39 | COC1COCCC1N[C@@H]1C[C@H]2CCC[C@@]2(C(=O)N2CCc3ccc(Cl)cc3C2)C1 (mixture of isomers) | 0.4 | 42.4 | 
